From ChEMBL document CHEMBL1146219, “Synthesis and evaluation of novel radioiodinated benzamides for malignant melanoma” (J Med Chem, 2007)

What was measured:
Details in all cases: in vivo
Heart [1] = test: Biodistribution in heart of B16F0 tumor bearing C57BL/6J mouse at 0.37-0.74 MBq, iv after 1 hr; type: ADME, organism-based
Summary of the method: (§1)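 Female C57BL/6J mice (15-18 g) were given B16F0 cells subcutaneously in the left flank (0.1 mL of 3 × 10⁶ viable cells/mL in Ca²⁺/Mg²⁺-free PBS) at 6-7 weeks and used after ten days. [¹²³I]benzamide (0.37-0.74 MBq, 100 µL, saline) was injected via the tail vein. Groups of n = 5 were killed by CO₂ and cervical dislocation. Organs were weighed and γ-counted, and the carcass was counted too.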

Kidney [2] = test: Biodistribution in kidney of B16F0 tumor bearing C57BL/6J mouse at 0.37-0.74 MBq, iv after 1 hr; type: ADME, organism-based; summary of the method: as §1
Kidney [3] = test: Biodistribution in kidney of B16F0 tumor bearing C57BL/6J mouse at 0.37-0.74 MBq, iv after 6 hrs; type: ADME, organism-based; summary of the method: as §1
Heart [4] = test: Biodistribution in heart of B16F0 tumor bearing C57BL/6J mouse at 0.37-0.74 MBq, iv after 24 hrs; type: ADME, organism-based; summary of the method: as §1
Brain [5] = test: Biodistribution in brain of B16F0 tumor bearing C57BL/6J mouse at 0.37-0.74 MBq, iv after 1 hr; type: ADME, organism-based; summary of the method: as §1
Lung [6] = test: Biodistribution in lung of B16F0 tumor bearing C57BL/6J mouse at 0.37-0.74 MBq, iv after 24 hrs; type: ADME, organism-based; summary of the method: as §1
Brain [7] = test: Biodistribution in brain of B16F0 tumor bearing C57BL/6J mouse at 0.37-0.74 MBq, iv after 24 hrs; type: ADME, organism-based; summary of the method: as §1
Lung [8] = test: Biodistribution in lung of B16F0 tumor bearing C57BL/6J mouse at 0.37-0.74 MBq, iv after 6 hrs; type: ADME, organism-based; summary of the method: as §1
Blood [9] = test: Biodistribution in blood of B16F0 tumor bearing C57BL/6J mouse at 0.37-0.74 MBq, iv after 1 hr; type: ADME, organism-based; summary of the method: as §1
Blood [10] = test: Biodistribution in blood of B16F0 tumor bearing C57BL/6J mouse at 0.37-0.74 MBq, iv after 24 hrs; type: ADME, organism-based; summary of the method: as §1
Liver [11] = test: Biodistribution in liver of B16F0 tumor bearing C57BL/6J mouse at 0.37-0.74 MBq, iv after 24 hrs; type: ADME, organism-based; summary of the method: as §1
Heart [12] = test: Biodistribution in heart of B16F0 tumor bearing C57BL/6J mouse at 0.37-0.74 MBq, iv after 6 hrs; type: ADME, organism-based; summary of the method: as §1
Liver [13] = test: Biodistribution in liver of B16F0 tumor bearing C57BL/6J mouse at 0.37-0.74 MBq, iv after 6 hrs; type: ADME, organism-based; summary of the method: as §1
Liver [14] = test: Biodistribution in liver of B16F0 tumor bearing C57BL/6J mouse at 0.37-0.74 MBq, iv after 1 hr; type: ADME, organism-based; summary of the method: as §1
Blood [15] = test: Biodistribution in blood of B16F0 tumor bearing C57BL/6J mouse at 0.37-0.74 MBq, iv after 6 hrs; type: ADME, organism-based; summary of the method: as §1
[16] = Biodistribution in melanoma of B16F0 tumor bearing C57BL/6J mouse at 0.37-0.74 MBq, iv after 6 hrs; type: ADME, organism-based, B16-F0
Summary of the method: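 Female C57BL/6J mice (15-18 g) carrying s.c. B16F0 flank tumors (0.1 mL of 3 × 10⁶ viable cells per mL in Ca²⁺/Mg²⁺-free PBS, inoculated at 6-7 weeks, used 10 days later). [¹²³I]tracer 0.37-0.74 MBq in saline, 100 µL, tail-vein i.v. Groups of n = 5 killed at 1-72 h. Organs weighed and γ-counted, carcass activity also counted, values as %ID/g.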

[17] = Biodistribution in melanoma of B16F0 tumor bearing C57BL/6J mouse at 0.37-0.74 MBq, iv after 1 hr; type: ADME, organism-based, B16-F0; summary of the method: as §1
Kidney [18] = test: Biodistribution in kidney of B16F0 tumor bearing C57BL/6J mouse at 0.37-0.74 MBq, iv after 24 hrs; type: ADME, organism-based; summary of the method: as §1
[19] = Biodistribution in melanoma of B16F0 tumor bearing C57BL/6J mouse at 0.37-0.74 MBq, iv after 24 hrs; type: ADME, organism-based, B16-F0; summary of the method: as §1
Brain [20] = test: Biodistribution in brain of B16F0 tumor bearing C57BL/6J mouse at 0.37-0.74 MBq, iv after 6 hrs; type: ADME, organism-based; summary of the method: as §1
Lung [21] = test: Biodistribution in lung of B16F0 tumor bearing C57BL/6J mouse at 0.37-0.74 MBq, iv after 1 hr; type: ADME, organism-based; summary of the method: as §1

| Drug uptake (Heart [1]) [% ID/g] | Drug uptake (Kidney [2]) [% ID/g] | Drug uptake (Kidney [3]) [% ID/g] | Drug uptake (Heart [4]) [% ID/g] | Drug uptake (Brain [5]) [% ID/g] | Drug uptake (Lung [6]) [% ID/g] | Drug uptake (Lung [8]) [% ID/g] | Drug uptake (Blood [9]) [% ID/g] | Drug uptake (Blood [10]) [% ID/g] | Drug uptake (Liver [11]) [% ID/g] | Drug uptake (Heart [12]) [% ID/g] | Drug uptake (Liver [13]) [% ID/g] | Drug uptake (Liver [14]) [% ID/g] | Drug uptake (Blood [15]) [% ID/g] | Drug uptake [16] [% ID/g] | Drug uptake [17] [% ID/g] | Drug uptake (Kidney [18]) [% ID/g] | Drug uptake [19] [% ID/g] | Drug uptake (Brain [20]) [% ID/g] | Drug uptake (Lung [21]) [% ID/g] | SMILES | also measured |
| --- | --- | --- | --- | --- | --- | --- | --- | --- | --- | --- | --- | --- | --- | --- | --- | --- | --- | --- | --- | --- | --- |
| 1.9 | 8.6 | 5.4 | 0.12 | 0.5 | 0.39 | 3.9 | 0.52 | 0.08 | 2.9 | 0.81 | 33 | 49.1 | 0.35 | 7.5 | 6.2 | 0.52 | 6.9 | 0.17 | 8.2 | CCCN(CCC)CCCCNC(=O)c1ccc([123I])cc1 | Drug uptake (Brain [7]): 0.04 % ID/g |
| 2 | 6.8 | 0.76 | 0.07 | 1.3 | 0.09 | 0.82 | 1.9 | 0.06 | 0.1 | 0.4 | 0.73 | 6.8 | 1.2 | 8.8 | 7.1 | 0.06 | 3 | 0.11 | 4.5 | CCN(CC)CCNC(=O)c1ccccc1[123I] | Drug uptake (Brain [7]): 0.01 % ID/g |
| 0.94 | 3.7 | 0.67 | 0.03 | 0.08 | 0.04 | 0.68 | 1.92 | 0.02 | 0.19 | 0.3 | 0.8 | 7.1 | 0.78 | 2.8 | 3.4 | 0.03 | 1.4 | 0.03 | 2.6 | COc1cc(NC(C)=O)c([123I])cc1C(=O)NCCCCN1CC2CCC1C2 (centres undefined) | – |
| 0.64 | 3.26 | 0.46 | 0.06 | 0.04 | 0.04 | 0.45 | 0.84 | 0.05 | 0.45 | 0.28 | 1.3 | 6 | 0.47 | 3.4 | 3.4 | 0.05 | 2.2 | 0.02 | 2 | CCCCNCCCCNC(=O)c1cc([123I])c(NC(C)=O)cc1OC | – |
| 0.42 | 1.3 | 0.49 | 0.04 | 0.05 | 0.03 | 0.38 | 0.77 | 0.01 | 0.28 | 0.19 | 1.2 | 2.3 | 0.49 | 3.6 | 5.4 | 0.06 | 1.7 | 0.02 | 0.67 | CCN(CC)CCNC(=O)c1cc([123I])c(NS(C)(=O)=O)cc1OC | – |
| 0.84 | 5.7 | 0.69 | 0.07 | 0.07 | 0.06 | 0.5 | 1.3 | 0.02 | 0.42 | 0.3 | 1.5 | 9.5 | 0.68 | 6 | 5.5 | 0.06 | 3.7 | 0.03 | 1.5 | COc1cc(NC(C)=O)c([123I])cc1C(=O)NCCCCN(C)C(C)C | Drug uptake (Brain [7]): 0.07 % ID/g |
| 0.93 | 14.1 | 1 | 0.14 | 0.07 | 0.14 | 0.8 | 1.7 | 0.15 | 0.64 | 0.49 | 1.8 | 7.3 | 1.1 | 6.8 | 8 | 0.18 | 5.1 | 0.05 | 1.7 | CCCN(CCC)CCCCNC(=O)c1cc([123I])c(NC(C)=O)cc1OC | Drug uptake (Brain [7]): 0.01 % ID/g |
| 0.28 | 1.2 | 0.36 | 0.03 | 0.03 | 0.05 | 0.22 | 0.74 | 0.05 | 0.21 | 0.11 | 1.5 | 3.8 | 0.33 | 2.6 | 4.2 | 0.06 | 1.4 | – | 0.62 | CCN(CC)CCNC(=O)c1cc([123I])c(NS(=O)(=O)c2ccc(C)cc2)cc1OC | – |
| 1.05 | 15.2 | 4.9 | 0.13 | 0.1 | 0.4 | 2.1 | 0.48 | 0.03 | 3.5 | 0.44 | 27 | 43.2 | 0.24 | 3.5 | 3.8 | 0.59 | 3.4 | 0.06 | 6.9 | O=C(NCCCCN1CC2CCC1C2)c1ccc([123I])cc1 (centres undefined) | Drug uptake (Brain [7]): 0.01 % ID/g |
